Unmarked numbers belong to inactive results. Inconclusive results are not listed. Activity calls are given as the source filed them.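 Rule for the calls, unless noted: active = cell viability at or below a set limit in both duplicate runs, the limit being the all-compound median minus 4 SD (cut at about 23% in these data, passing the limit was not always enough); inconclusive = no clear call, values can overlap the other calls; inactive = the rest.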
What was measured:
[1] = S. cerevisiae growth inhibition in permissive medium (OD615), pilot counter-assay for S. cerevisiae lifespan shortening project, permissive growth control (AID 705;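 active = growth inhibition above 25% in both replicates, a cutoff set 3 SD above the mean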); details: OD615, 24 h, at 10 µM, active compounds read high
Procedure, shortened: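 System: S. cerevisiae with engineered DeaD lifespan system / Measured by: absorbance (optical density) at 615 nm / Read-out: reduction in yeast growth (OD615) / Times: 4 h cell pre-growth, 24 h exposure at 30 °C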

[2] = S. cerevisiae growth inhibition in restrictive medium, OD615, pilot screen, restrictive growth control, yeast lifespan reduction project (AID 706;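 active = growth inhibition above a set limit, 3 SD over mean compound inhibition, in both replicates, cut at about 43% in these data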;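 note: modified DeaD lifespan yeast strain shifted to restrictive glucose medium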); details: OD615, 48 h, at 10 µM, active compounds read high
Procedure, shortened: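 System: Engineered S. cerevisiae DeaD strain | Buffer or medium: Glucose-based CSMM-D restrictive medium | Schedule: 4 h pre-incubation, 48 h exposure at 30 °C | Technique: Optical density at 615 nm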

[3] = doxorubicin toxicity protection in MRP-1 cells – H69AR cells, CellTiter-Glo, duplicate, MRP-1 activator project, pilot screen (AID 807;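 active = viability increase at or above a cutoff of the median across tested compounds plus 3 SD, cut at about 8.5% in these data, passing the limit was not always enough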;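 note: compound pretreatment 18-22 h then 72 h combined with doxorubicin; 0% = doxorubicin alone and 100% = vehicle without doxorubicin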); details: H69AR viability with doxorubicin, CellTiter-Glo luminescence; at 10 µM; active compounds read high
[4] = viability of HCT116 without oncogenic beta-catenin – human colon tumor cells, pilot screen (AID 823); details: HCT116 beta-catenin knockout viability, CellTiter-Glo, 60 h; at 10 µM; active compounds read low;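 note: 0% = wells killed by 20 µM Hyamine and 100% = untreated DMSO cell wells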
[5] = viability of PTEN-null HCT116 cells – cell-based, HCT116 clonal line, CellTiter-Glo, pilot screen (AID 824;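 active = viability at or below 27.92% in each of two runs, the all-compound median minus 4 SD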;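 note: 0% = 20 µM Hyamine control and 100% = vehicle cell control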); details: HCT116 PTEN-deleted viability, 60 h, at 10 µM, active compounds read low
[6] = RAM pathway blockade in budding yeast – dse1pr::URA3 reporter, 5-FOA selection, pilot screen (AID 869;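 active = inhibition over a set limit, the all-compound mean plus 3 SD, in both replicate runs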;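 note: 0% = DMSO wells with no growth and 100% = 10 µM 1-NA-PP1 with full growth; RAM network block rescues cells from 5-FOA so hits raise OD615 growth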); details: S. cerevisiae dse1pr::URA3 5-FOA growth, OD615, 2 d; at 10 µM; active compounds read high; strain carries analog-sensitive mutant Cbk1 kinase
[7] = RAM signaling pathway blockade in yeast – S. cerevisiae, Pdr1DBD-CYC8 efflux-inhibited sensitized strain, primary screen (AID 1298;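 active = RAM network inhibition above 8.4% in each of two replicates, 3 SD over the compound average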;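 note: 0% = DMSO untreated cells without growth and 100% = 10 µM 1-NA-PP1 full growth; higher means more yeast growth rescued from 5-FOA killing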); details: S. cerevisiae cbk1-as DSE1-URA3 strain, 5-FOA growth OD615, 2 d; at 50 µM; active compounds read high

Structure (SMILES)	growth inhibition [1] [%]	growth inhibition [2]	viability increase [3] [%]	viability [4] [%]	viability [5] [%]	inhibition [6] [%]	RAM network inhibition [7] [%]
CCOC(=O)Nc1sc(NS(=O)(=O)c2ccccc2)nc1C	-10.4	3.58%	-0.61	105	104	0.295	2.87
Cc1ccc2[nH]c(=O)c3cc(C(=O)N4CCN(C(=O)c5ccco5)CC4)sc3c2c1	5.33	7.05%	-3.84	99	92.3	1.16	7.89
Cc1ccc2oc(=O)n(CC(=O)O)c2c1	-6.32	5.35%	-0.21	98.6	93.7	1.27	-1.2
CC1CCCN(C(=O)C(Cc2ccccc2)n2cccc2)C1 (configuration not stated)	-11.8	-13%	-3.01	87.3	88.4	2	0.97
COc1cc(Cl)c(S(=O)(=O)n2cnc(C)c2)cc1Cl	2.76	0.12%	0.28	101	104	1.33	2.3
CC1CCCN(Cc2nc3c(c(=O)n(C)c(=O)n3C)n2CC(=O)c2ccccc2)C1 (configuration not stated)	-8.04	-16.3%	-4.65	78.2	81.2	-0.325	4.05
O=C(CN1C(=O)c2ccccc2S1(=O)=O)NC1CCCCCC1	2.58	-5%	-1.02	102	101	0.355	4.59
COc1ccc(N(CC(=O)Nc2nc3ccc(C)cc3s2)S(=O)(=O)c2c(C)nn(C)c2C)cc1	-5.89	-16.3%	-7.24	64.9	57.1	1.33	6.79
CC1CCN(c2nc(-c3ccccc3)c(C#N)c(=O)[nH]2)CC1	-10.1	-13.7%	-0.55	101	92.1	1.46	2.74
O=C(CN1CCOc2ccccc21)NCc1ccco1	-11.6	-14.4%	-4.51	88.1	82.9	0.09	0.05
FC(F)Sc1ccc(Nc2ncnc3nc[nH]c23)cc1	16.9	57.8% (active)	-1.54	92.8	90.5	1.23	4.41
O=C(NC1CCCCCC1)C1CCCN1S(=O)(=O)c1cccc2cccnc12 (configuration not stated)	-10.1	-8%	-0.87	90.9	92.1	0.69	3.74
Cc1ccc2c(c1)c(C)c(C)n2CC(O)CN1CCCCC1C (configuration not stated)	-9.72	-9.14%	-4.02	72.2	79.6	0.91	2.28
O=C(O)C1C(c2ccccc2)C(C(=O)OCc2ccco2)C1c1ccccc1 (configuration not stated)	-15.4	-14.6%	-3.32	89.5	88.3	0.645	6.05
COc1cccc2cc(C(=O)N3CCC(C)CC3)c(=O)oc12	-2.37	-3.85%	-0.12	96.8	90.5	1.17	4.51
O=P(c1ccccc1)(c1ccccc1)C1CCCO1 (configuration not stated)	-10.8	8.75%	1.36	97.7	91.7	2.44	0.92
CCSc1nnc(NC(=O)c2cc3c(s2)CCCC3)s1	-3.65	-0.425%	-1.67	54.3	60.2	2	-1.29
O=C1CC(Nc2ccc(N3CCOCC3)cc2)C(=O)N1c1cccc(C(F)(F)F)c1 (configuration not stated)	4.95	-14.4%	-2.76	110	98.2	0.74	5.28

Structure (SMILES)	growth inhibition [1] [%]	growth inhibition [2]	viability increase [3] [%]	viability [4] [%]	viability [5] [%]	inhibition [6] [%]	RAM network inhibition [7] [%]
CCCc1nc(N)c(C#N)c(-c2cccnc2)c1CC	-6.48	-4.83%	-4.91	90.8	84.7	0.805	3.69
N#CCn1nnc(-c2ccc3c(c2)OCO3)n1	-5.24	3.03%	3.41	98.5	103	0.46	0.16
COc1ccc(S(=O)(=O)N2CCC(C(N)=O)CC2)cc1	6.47	-3.14%	0.89	106	102	3.44	4.25
CCOC(=O)C1CCCN(C(=O)Cn2nc(CC)n3c(cc4sccc43)c2=O)C1 (configuration not stated)	-3.41	-9.06%	-0.92	105	105	1.33	8.75
CSc1nnc(Cn2c(=O)sc3ccccc32)n1-c1ccccc1C	-14.4	-4%	-2.05	97.2	96.7	1.73	2.76
CCOC(=O)N1CCC(N2C(=O)c3ccccc3C2Nc2cc(OC)c(OC)c(OC)c2)CC1 (configuration not stated)	6.9	8.61%	-4.12	92.2	79.2	0.24	0.78
CCOc1ccc(OCC)c(Nc2cc(C)nc3nc(C)nn23)c1	-13.3	-2.15%	-6.5	53.1	46.6	0.055	6.18
Nc1cc(N)nc(SCCOc2ccccc2)n1	-4.79	-0.825%	0.93	106	106	2.26	2.17
CCCCOC(=O)Nc1ccccc1C(N)=O	-16.1	-13%	0.35	95.3	102	1.07	1.72
O=C(NC1CC1)c1ccc(CSCc2cccc(F)c2)o1	3.53	3.37%	-2.78	82.3	86.3	1.08	4.29
Cc1ccc(C)c(Cn2c(CN(C)Cc3ccccc3)nc3c2c(=O)n(C)c(=O)n3C)c1	-0.27	-21.5%	-6.57	71.7	61.5	2.2	2.51
O=c1cc(N2CCN(c3ccccc3)CC2)[nH]c(=O)n1Cc1ccc(F)cc1	6.47	-4.22%	0.72	89.6	80.9	2.68	3.61
CC(=O)c1cccc(NC(=O)Nc2cc3sccc3n2C)c1	10.3	10.1%	-3.17	98.2	95.9	0.69	5.08
CC(=O)N1CCN(CCN=CC2=C(O)CC(c3cccs3)CC2=O)CC1 (configuration not stated)	-6.7	-2.31%	-0.76	93.1	103	-0.455	-0.41
CC(C)C(NC(=O)CN1C(=O)c2ccccc2S1(=O)=O)C(C)C	-10	-13%	-2.05	98.8	94.3	1.4	-1.56
COc1ccc(C2N(c3ccc(OC)cc3)C(=O)C3CCCN32)cc1 (configuration not stated)	-3.41	2.04%	-1.64	106	102	0.67	-0.16
O=C(NC1CCCc2ccccc21)c1cccnc1 (configuration not stated)	-4.71	-1.41%	-1.04	91.4	93	1.98	0.22
CCN(CC)C(=O)CCCOc1ccc(Cl)cc1Cl	-2.5	-0.045%	0.07	76.7	83.9	-0.905	0.45

— PubChem BioAssay
